Assay results from ChEMBL document CHEMBL4024767, “Structure-Guided Discovery of Novel, Potent, and Orally Bioavailable Inhibitors of Lipoprotein-Associated Phospholipase A2” (J Med Chem, 2017).
The source made the active and inactive calls. No cut-off for these calls is given here.

Tests used:
[1] = Inhibition of recombinant human full length GST-tagged group-7B PLA2 expressed in Escherichia coli Rosetta(DE3) pLysS using 2-thio-PAF as substrate preincubated for 30 min followed by substrate addition measured every minute for 10 mins by DNTB reagent based assay
Outline: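 Recombinant PLA2-VIIB purified in-house, preincubated 30 min at room temperature with compound and DTNB (10 µL of 2 mM). Substrate solution (50 µM 2-thio-PAF, 50 mM Tris pH 7.2, 1 mM EGTA) then added and absorbance read at 412 nm. IC50 determined.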

[2] = biological target: T1, Platelet-activating factor acetylhydrolase (Rattus norvegicus) (UniProt A6JJ35); assay: Inhibition of Lp-PLA2 in rat plasma at 250 nM using 2-thio-PAF as substrate preincubated for 30 min followed by substrate addition measured every minute for 10 mins by DNTB reagent based assay by DNTB reagent based assay relative to control
T1 sequence (whole entry): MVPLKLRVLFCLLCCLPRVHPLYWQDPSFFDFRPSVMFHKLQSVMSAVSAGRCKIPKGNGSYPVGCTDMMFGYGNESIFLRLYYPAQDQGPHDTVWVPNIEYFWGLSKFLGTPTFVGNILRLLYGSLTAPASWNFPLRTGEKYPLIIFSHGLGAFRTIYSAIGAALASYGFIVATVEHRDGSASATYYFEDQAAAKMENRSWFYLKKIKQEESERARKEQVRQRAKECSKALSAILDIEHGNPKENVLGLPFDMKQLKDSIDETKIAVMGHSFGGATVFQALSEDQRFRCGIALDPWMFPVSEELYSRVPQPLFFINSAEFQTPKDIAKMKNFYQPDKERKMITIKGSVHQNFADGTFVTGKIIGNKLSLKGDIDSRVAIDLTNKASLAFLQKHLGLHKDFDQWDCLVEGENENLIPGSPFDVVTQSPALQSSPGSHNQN
Outline: (§1)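 Rat plasma added directly as enzyme source and preincubated 30 min at room temperature with inhibitor at 250 or 50 nM and DTNB (10 µL of 2 mM). Reaction started with substrate solution: 50 µM 2-thio-PAF, 50 mM Tris pH 7.2, 1 mM EGTA. Thiol release read at 412 nm; percent inhibition calculated.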

[3] = biological target: T1, Platelet-activating factor acetylhydrolase (Rattus norvegicus); assay: Inhibition of Lp-PLA2 in rat plasma at 50 nM using 2-thio-PAF as substrate preincubated for 30 min followed by substrate addition measured every minute for 10 mins by DNTB reagent based assay relative to control; outline: as §1
[4] = species: Rattus norvegicus; settings: Sprague-Dawley, 25 mg/kg
[5] = species: Rattus norvegicus; settings: Sprague-Dawley, 25 mg/kg; remark: listed apart in the source
[6] = biological target: T2, Platelet-activating factor acetylhydrolase (Homo sapiens, UniProt Q13093); assay: Inhibition of human recombinant GST-tagged Lp-PLA2 (47 to 429 residues) expressed in Escherichia coli Rosetta(DE3) pLysS using 2-thio-PAF as substrate preincubated for 30 min followed by substrate addition measured every minute for 10 mins by DNTB reagent based assay
T2 sequence (Q13093 whole entry): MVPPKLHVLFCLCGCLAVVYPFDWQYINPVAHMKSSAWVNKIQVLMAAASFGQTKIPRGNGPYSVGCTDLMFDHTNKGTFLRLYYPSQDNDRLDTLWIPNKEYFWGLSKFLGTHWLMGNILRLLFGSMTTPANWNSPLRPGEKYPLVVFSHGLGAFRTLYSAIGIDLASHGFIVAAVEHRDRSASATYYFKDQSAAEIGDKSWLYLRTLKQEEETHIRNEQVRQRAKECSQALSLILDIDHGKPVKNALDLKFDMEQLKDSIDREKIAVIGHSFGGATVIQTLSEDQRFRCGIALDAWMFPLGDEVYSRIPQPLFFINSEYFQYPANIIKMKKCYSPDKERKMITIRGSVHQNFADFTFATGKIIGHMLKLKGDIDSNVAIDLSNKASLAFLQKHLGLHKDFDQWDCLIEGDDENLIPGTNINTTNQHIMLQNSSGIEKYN

[7] = biological target: T3, Platelet-activating factor acetylhydrolase (Homo sapiens) (UniProt Q13093); settings: 1000 uM
T3 sequence (whole entry): T2 sequence (Q13093 whole entry)

[8] = species: Rattus norvegicus; settings: Sprague-Dawley, 3 mg/kg
[9] = species: Rattus norvegicus; settings: Sprague-Dawley, 25 mg/kg; remark: listed apart in the source

Row | SMILES | IC50 [1] [µM] | inhibition [2] [%] | inhibition [3] [%] | IC50 [6] [µM] | inhibition [7] [%] | inhibition [4] | inhibition [5] | inhibition [8] | inhibition [9]
1 | N#Cc1cc(NS(=O)(=O)c2ccc(N3CCNCC3)cc2)ccc1Oc1ccc(Cl)c(C(F)(F)F)c1 | > 25 | 68 | 31 | – | – | – | – | – | –
2 | CCN(CC)CCN(Cc1ccc(-c2ccc(C(F)(F)F)cc2)cc1)C(=O)Cn1c(SCc2ccc(F)cc2)nc(=O)c2c1CCC2 [DARAPLADIB] | 2 | 97 | 98 | – | – | – | – | Active | –
3 | N#Cc1cc(NS(=O)(=O)c2ccc(N3CCOCC3)cc2)ccc1Oc1ccc(Cl)c(C(F)(F)F)c1 | > 25 | 48 | 17 | – | – | – | – | – | –
4 | CC(=O)Nc1ccc(S(=O)(=O)Nc2ccc(Oc3ccc(F)c(C(F)(F)F)c3)c(C#N)c2)cc1 | > 25 | 55 | 23 | – | – | – | – | – | –
5 | CC(=O)NCc1ccc(S(=O)(=O)Nc2ccc(Oc3ccc(Cl)c(C(F)(F)F)c3)c(C#N)c2)cc1 | > 25 | 80 | 51 | – | – | – | – | – | –

Continued, in another order:

Row | IC50 [1] [µM] | inhibition [2] [%] | inhibition [3] [%] | IC50 [6] [µM] | inhibition [7] [%] | SMILES | inhibition [4] | inhibition [5] | inhibition [8] | inhibition [9]
6 | > 25 | 67 | 31 | – | – | N#Cc1cc(NS(=O)(=O)c2ccc(C(=O)O)cc2)ccc1Oc1ccc(Cl)c(C(F)(F)F)c1 | Active | inactive | – | –
7 | > 25 | 64 | 32 | – | – | CC(=O)Nc1ccc(S(=O)(=O)Nc2ccc(Oc3ccc(Cl)c(C(F)(F)F)c3)c(C#N)c2)cc1 | – | – | – | –
8 | > 25 | 45 | 15 | – | – | CC(=O)N(C)c1ccc(S(=O)(=O)Nc2ccc(Oc3ccc(Cl)c(C(F)(F)F)c3)c(C#N)c2)cc1 | – | – | – | –
9 | – | – | – | 1000 | 55 | CS(=O)(=O)Nc1ccc(F)c(F)c1 | – | – | – | –
10 | > 25 | 64 | 27 | – | – | N#Cc1cc(NS(=O)(=O)c2ccc(NC(=O)N3CCOCC3)cc2)ccc1Oc1ccc(Cl)c(C(F)(F)F)c1 | – | – | – | –
11 | > 25 | 67 | 33 | – | – | N#Cc1cc(NS(=O)(=O)c2ccc(N)cc2)ccc1Oc1ccc(Cl)c(C(F)(F)F)c1 | – | – | – | Active
12 | > 25 | 42 | 11 | – | – | CC(=O)Nc1ccc(S(=O)(=O)Nc2ccc(Oc3ccc(C#N)c(C(F)(F)F)c3)c(C#N)c2)cc1 | – | – | – | –
